Test results taken from ChEMBL document CHEMBL2216753, “Novel 1,4-benzoxazine and 1,4-benzodioxine inhibitors of angiogenesis” (Eur J Med Chem, 2012).
pIC50: −log10 of the molar value. Active and inactive are the calls of the source. The calls are words filed in the database; no cut-off is given here.

Columns and labels:
[1] = Cytotoxicity against bovine BAEC cells at 30 uM after 3 days by coulter counter method; type: cell-based, Bos taurus; conditions: cattle, 72 h
Outline: (§1)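 Cells seeded at 10,000 cells per cm2; after 16 h, fresh medium with test compound added. Cells trypsinized and counted with a Coulter counter on day 4 (BAEC, HeLa, MCF-7) or day 7 (HMEC-1). Cytotoxicity (cell death) was judged after 3 days in culture. HMEC-1 grown in EGM-2 with supplements and growth factors.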

[2] = Antiproliferative activity against bovine BAEC cells after 4 days by coulter counter method; type: functional, cell-based; conditions: Bos taurus, 96 h
[3] = system: HMEC-1; experiment: Antiangiogenic activity in human HMEC1 cells assessed as inhibition of tube formation after 4 to 6 hrs by matrigel assay; type: functional, cell-based
Outline: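 HMEC-1 (60,000 cells) seeded on matrigel (10 mg/mL) after 30 min gelling at 37 °C, in DMEM containing test compound; after 4–6 h cells photographed and tubes scored 0 (none) to 3 (maximal, like untreated control). Mean ± SD of 2–4 independent experiments; Student t test, p < 0.05 significant.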

[4] = system: MCF7; experiment: Cytotoxicity against human MCF7 cells at 30 uM after 3 days by coulter counter method; type: cell-based; conditions: mcf7, 72 h; outline: as §1
[5] = system: HeLa; experiment: Cytotoxicity against human HeLa cells at 100 uM after 3 days by coulter counter method; type: cell-based; conditions: 72 h; outline: as §1
[6] = system: MCF7; experiment: Antiproliferative activity against human MCF7 cells after 4 days by coulter counter method; type: functional, cell-based; conditions: MCF7, 96 h
[7] = system: MAEC; experiment: Antimigratory activity against mouse MAEC cell migration after 5 hrs by wound closure assay; type: functional, cell-based
Outline: (§2)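 Confluent MAEC monolayers wounded with a 1.0-mm wide micropipette tip, then incubated in fresh medium with test compound. Wounds photographed after 5 h and width calculated from digital images. Mean ± SD of 2–4 independent experiments; Student t test, p < 0.05 significant.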

[8] = system: MCF7; experiment: Cytotoxicity against human MCF7 cells at 100 uM after 3 days by coulter counter method; type: cell-based; conditions: mcf7, 72 h; outline: as §1
[9] = system: HeLa; experiment: Antiproliferative activity against human HeLa cells after 4 days by coulter counter method; type: functional, cell-based; conditions: 96 h
[10] = system: MAEC; experiment: Antimigratory activity against mouse MAEC cell migration at 30 uM after 5 hrs by wound closure assay; type: functional; outline: as §2
[11] = organism: Gallus gallus; experiment: Antiangiogenic activity in chicken embryo chorioallantoic membrane model at 250 nmol/disc after 3 days; type: functional, tissue-based
[12] = Cytotoxicity against bovine BAEC cells at 100 uM after 3 days by coulter counter method; type: cell-based, Bos taurus; conditions: cattle, 72 h; outline: as §1
[13] = Cytotoxicity against human HMEC1 cells at 30 uM after 3 days by coulter counter method; type: cell-based; conditions: hmec-1, 72 h; outline: as §1
[14] = system: HeLa; experiment: Cytotoxicity against human HeLa cells at 30 uM after 3 days by coulter counter method; type: cell-based; conditions: 72 h; outline: as §1
[15] = Cytotoxicity against human HMEC1 cells at 100 uM after 3 days by coulter counter method; type: cell-based; conditions: hmec-1, 72 h; outline: as §1
[16] = Antimigratory activity against mouse MAEC cell migration at 10 uM after 5 hrs by wound closure assay; type: functional; outline: as §2
[17] = Antiproliferative activity against human HMEC1 cells after 7 days by coulter counter method; type: functional, cell-based; conditions: HMEC-1, 168 h

## CCOC(=O)C(=O)N(Cc1cc(F)cc(F)c1)c1ccc2c(c1)N(C)CC(C)(COc1ccc(C(=N)N)cc1)O2 (configuration not stated)
[1]
  Activity: Non-toxic
[2]
  pIC50: 4.96
[3]
  inhibition: Dose-dependent effect
[4]
  Activity: Non-toxic
[5]
  Activity: Toxic
[6]
  pIC50: 5.28
[7]
  inhibition: Dose-dependent effect
[8]
  Activity: Toxic
[9]
  pIC50: 5.16
[10]
  inhibition: Active
[11]
  inhibition: Active
[12]
  Activity: Toxic
[13]
  Activity: Non-toxic
[14]
  Activity: Non-toxic
[15]
  Activity: Toxic
[16]
  inhibition at 10 µM: 50%
[17]
  pIC50: 5.11

## CN1CC(C)(COc2ccc(C(=N)N)cc2)Oc2ccc(N(Cc3ccc(F)c(F)c3)C(=O)C(=O)O)cc21 (configuration not stated)
[11]
  inhibition: inactive

## CN1CC(C)(COc2ccc(C(=N)N)cc2)Oc2cc(N(Cc3ccc(F)c(F)c3)C(=O)C(=O)O)ccc21 (configuration not stated)
[11]
  inhibition: inactive

## Cc1cc(C)c(/C=C2\C(=O)Nc3ccccc32)[nH]1
[7]
  inhibition: Dose-dependent effect

## CN1CC(C)(CO)Oc2cc(N(Cc3cc(F)cc(F)c3)C(=O)C(=O)O)ccc21 (configuration not stated)
[2]
  pIC50: < 4.00
[9]
  pIC50: < 4.00

## CCOC(=O)C(=O)N(Cc1ccc(F)c(F)c1)c1ccc2c(c1)N(C)CC(C)(COc1ccc(C(=N)N)cc1)O2 (configuration not stated)
[1]
  Activity: Non-toxic
[2]
  pIC50: 5.13
[3]
  inhibition: Dose-dependent effect
[4]
  Activity: Non-toxic
[5]
  Activity: Toxic
[6]
  pIC50: 5.20
[7]
  inhibition: Dose-dependent effect
[8]
  Activity: Toxic
[9]
  pIC50: 4.85
[10]
  inhibition: Active
[11]
  inhibition: Active
[12]
  Activity: Toxic
[13]
  Activity: Non-toxic
[14]
  Activity: Non-toxic
[15]
  Activity: Toxic
[16]
  inhibition at 10 µM: 50%
[17]
  pIC50: 5.08

## CN1CC(C)(COc2ccc(C(=N)N)cc2)Oc2ccc(N(CC(=O)O)Cc3ccc(F)c(F)c3)cc21 (configuration not stated)
[11]
  inhibition: inactive

## CCOC(=O)C(=O)N(Cc1cccc(F)c1)c1ccc2c(c1)OC(C)(COc1ccc(C(=N)N)cc1)CN2C (configuration not stated)
[1]
  Activity: Non-toxic
[2]
  pIC50: 5.19
[3]
  inhibition: Dose-dependent effect
[4]
  Activity: Non-toxic
[5]
  Activity: Toxic
[6]
  pIC50: 5.42
[7]
  inhibition: Dose-dependent effect
[8]
  Activity: Toxic
[9]
  pIC50: 5.11
[10]
  inhibition: Active
[11]
  inhibition: Active
[12]
  Activity: Toxic
[13]
  Activity: Non-toxic
[14]
  Activity: Non-toxic
[15]
  Activity: Toxic
[16]
  inhibition at 10 µM: 50%
[17]
  pIC50: 5.10

## CCOC(=O)CN(Cc1cc(F)cc(F)c1)c1ccc2c(c1)N(C)CC(C)(COc1ccc(C#N)cc1)O2 (configuration not stated)
[2]
  pIC50: < 4.00
[5]
  Activity: Toxic
[6]
  pIC50: < 4.00
[8]
  Activity: Toxic
[9]
  pIC50: < 4.00
[12]
  Activity: Toxic
[15]
  Activity: Toxic
[17]
  pIC50: < 4.00

## CCOC(=O)C(=O)N(Cc1ccc(F)c(F)c1)c1ccc2c(c1)OC(C)(COc1ccc(C(=N)N)cc1)CN2C (configuration not stated)
[1]
  Activity: Non-toxic
[2]
  pIC50: 5.31
[3]
  inhibition: Dose-dependent effect
[4]
  Activity: Non-toxic
[5]
  Activity: Toxic
[6]
  pIC50: 5.24
[7]
  inhibition: Dose-dependent effect
[8]
  Activity: Toxic
[9]
  pIC50: 4.96
[10]
  inhibition: Active
[11]
  inhibition: Active
[12]
  Activity: Toxic
[13]
  Activity: Non-toxic
[14]
  Activity: Non-toxic
[15]
  Activity: Toxic
[16]
  inhibition at 10 µM: 50%
[17]
  pIC50: 5.17

## CN1CC(C)(COc2ccc(C(=N)N)cc2)Oc2cc(N(Cc3cccc(F)c3)C(=O)C(=O)O)ccc21 (configuration not stated)
[11]
  inhibition: inactive

## CN1CC(C)(COc2ccc(C(=N)N)cc2)Oc2ccc(N(Cc3ccc(F)cc3)C(=O)C(=O)O)cc21 (configuration not stated)
[11]
  inhibition: inactive

## CN1CC(C)(COc2ccc(C(=N)N)cc2)Oc2ccc(N(Cc3cc(F)cc(F)c3)C(=O)C(=O)O)cc21 (configuration not stated)
[11]
  inhibition: inactive

## CN1CC(C)(COc2ccc(C(=N)N)cc2)Oc2cc(N(CC(=O)O)Cc3cc(F)cc(F)c3)ccc21 (configuration not stated)
[11]
  inhibition: inactive

## N=C(N)c1ccc(OCC2COc3ccc(N(Cc4ccccc4)C(=O)C(=O)O)cc3O2)cc1 (configuration not stated)
[2]
  pIC50: < 4.00
[9]
  pIC50: < 4.00
[11]
  inhibition: inactive

## CN1CC(C)(COc2ccc(C(=N)N)cc2)Oc2cc(N(Cc3cc(F)cc(F)c3)C(=O)C(=O)O)ccc21 (configuration not stated)
[11]
  inhibition: inactive

## CN1CC(C)(COc2ccc(C(=N)N)cc2)Oc2ccc(N(Cc3cccc(F)c3)C(=O)C(=O)O)cc21 (configuration not stated)
[11]
  inhibition: inactive

## CN1CC(C)(COc2ccc(C(=N)N)cc2)Oc2ccc(N(CC(=O)O)Cc3cccc(F)c3)cc21 (configuration not stated)
[11]
  inhibition: inactive

## CN1CC(C)(CO)Oc2cc(N(Cc3ccccc3)C(=O)C(=O)O)ccc21 (configuration not stated)
[2]
  pIC50: < 4.00
[9]
  pIC50: < 4.00

## CN1CC(C)(COc2ccc(C(=N)N)cc2)Oc2cc(N(Cc3ccc(F)cc3)C(=O)C(=O)O)ccc21 (configuration not stated)
[11]
  inhibition: inactive

## CCOC(=O)CN(Cc1ccc(F)cc1)c1ccc2c(c1)OC(C)(COc1ccc(C#N)cc1)CN2C (configuration not stated)
[2]
  pIC50: 4.30
[5]
  Activity: Toxic
[6]
  pIC50: < 4.00
[8]
  Activity: Toxic
[9]
  pIC50: < 4.00
[12]
  Activity: Toxic
[15]
  Activity: Toxic
[17]
  pIC50: < 4.00

## N=C(N)c1ccc(OCC2COc3cc(N(Cc4ccccc4)C(=O)C(=O)O)ccc3O2)cc1 (configuration not stated)
[2]
  pIC50: < 4.00
[9]
  pIC50: < 4.00
[11]
  inhibition: inactive

## CN1CC(C)(COc2ccc(C(=N)N)cc2)Oc2cc(N(CC(=O)O)Cc3ccc(F)cc3)ccc21 (configuration not stated)
[11]
  inhibition: inactive

## CN1CC(C)(COc2ccc(C(=N)N)cc2)Oc2cc(N(CC(=O)O)Cc3cccc(F)c3)ccc21 (configuration not stated)
[11]
  inhibition: inactive

## CCOC(=O)CN(Cc1cccc(F)c1)c1ccc2c(c1)N(C)CC(C)(COc1ccc(C#N)cc1)O2 (configuration not stated)
[2]
  pIC50: < 4.00
[5]
  Activity: Toxic
[6]
  pIC50: < 4.00
[7]
  inhibition: Dose-dependent effect
[8]
  Activity: Toxic
[9]
  pIC50: < 4.00
[12]
  Activity: Toxic
[15]
  Activity: Toxic
[17]
  pIC50: < 4.00

## CCOC(=O)CN(Cc1cc(F)cc(F)c1)c1ccc2c(c1)OC(C)(COc1ccc(C#N)cc1)CN2C (configuration not stated)
[2]
  pIC50: 4.60
[5]
  Activity: Toxic
[6]
  pIC50: 4.27
[8]
  Activity: Toxic
[9]
  pIC50: < 4.00
[12]
  Activity: Toxic
[15]
  Activity: Toxic
[17]
  pIC50: 4.31

## CN1CC(C)(COc2ccc(C(=N)N)cc2)Oc2ccc(N(CC(=O)O)Cc3ccc(F)cc3)cc21 (configuration not stated)
[11]
  inhibition: inactive

## CN1CC(C)(COc2ccc(C(=N)N)cc2)Oc2ccc(N(CC(=O)O)Cc3cc(F)cc(F)c3)cc21 (configuration not stated)
[11]
  inhibition: inactive

## CCOC(=O)C(=O)N(Cc1cccc(F)c1)c1ccc2c(c1)N(C)CC(C)(COc1ccc(C(=N)N)cc1)O2 (configuration not stated)
[3]
  inhibition: Dose-dependent effect
[7]
  inhibition: Dose-dependent effect
[10]
  inhibition: Active
[11]
  inhibition: Active

## CN1CC(C)(COc2ccc(C(=N)N)cc2)Oc2cc(N(CC(=O)O)Cc3ccc(F)c(F)c3)ccc21 (configuration not stated)
[11]
  inhibition: inactive
